Hits are enriched below; roughly 11% of the tested compounds scored in any of these assays.
D1 mod – D1 CRE-luciferase signal change, two-sided – cell-based, HEK293 D1, dopamine EC30, D1 allosteric modulator project, primary screen; D(1A) dopamine receptor (Homo sapiens), P21728; dopamine EC30 potentiation; actives deviate in either direction; B-score at 10 µM; hit rate 5.9% among 58,000;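 active = luminescence count or its row- and column-corrected plate score outside the 99.7% band of the plate's sample wells, on either side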
Target sequence (P21728 whole entry, looked up): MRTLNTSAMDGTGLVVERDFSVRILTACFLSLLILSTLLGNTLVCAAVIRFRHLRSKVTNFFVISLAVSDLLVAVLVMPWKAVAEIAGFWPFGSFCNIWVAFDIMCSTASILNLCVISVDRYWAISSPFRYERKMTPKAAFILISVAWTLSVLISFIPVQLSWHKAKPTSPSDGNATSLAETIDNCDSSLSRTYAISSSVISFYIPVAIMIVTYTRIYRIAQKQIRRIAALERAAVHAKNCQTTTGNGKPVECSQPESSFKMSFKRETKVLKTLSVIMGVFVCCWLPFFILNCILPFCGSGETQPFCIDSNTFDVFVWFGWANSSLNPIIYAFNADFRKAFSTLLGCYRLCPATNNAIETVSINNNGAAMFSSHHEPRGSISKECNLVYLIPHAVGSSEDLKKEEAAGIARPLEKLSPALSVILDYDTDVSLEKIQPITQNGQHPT
M1 ag – M1 muscarinic receptor agonists, primary screen, CHO-M1 cells, Fluo-4 calcium, agonist mode | Muscarinic acetylcholine receptor M1 | Fluo-4 calcium fluorescence; stronger effect = higher value | B-score at 10 µM | hit rate 3% among 64,000;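 active = fluorescence rise, raw or as B-score row- and column-corrected plate score, outside the 99.7% band of its plate's samples, either direction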
M1 antag – antagonists of rat M1 muscarinic receptor. Muscarinic acetylcholine receptor M1 (Rattus norvegicus), P08482. CHO-M1 cells, Fluo-4 calcium, ACh EC80 antagonist mode; stronger effect = lower value. B-score at 10 µM. hit rate 3.4% among 64,000. AID 628, 2007;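 active = calcium fluorescence response, raw or row-and-column corrected B-score, differing from the plate sample mean either way at a set confidence level, mostly lower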
S1P3 ag – human S1P3 receptor agonists, primary screen, cell-based, primary and confirmation, NFAT-BLA reporter; Sphingosine 1-phosphate receptor 3 (Homo sapiens), Q99500; S1P3 NFAT-BLA reporter cells, agonism, FRET ratio; relative to 1 µM S1P, basal subtracted; activation, % at 4.5 µM; hit rate 0.1% among 60,000;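 active = activation above the screen-wide mean plus 3 SD, cut at about 4.5% in these data, passing the limit was not always enough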
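Measure – % activation relative to 1 µM S1P (100%), per plate · System – stable CHO line with human S1P3, Gα16, NFAT-BLA reporter · Timing – cells plated overnight, compound 4 h 37 °C, substrate 2 h RT · Technique – fluorescent BLA substrate, ex 405 nm, em 460/535 nm ratio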
S1P1 ag pot – S1P1 agonists and agonism potentiators, primary screen, cell-based, primary and confirmation screens, CRE-bla reporter | Sphingosine 1-phosphate receptor 1 (Homo sapiens), P21453 | S1P1 CRE-bla cells, forskolin, beta-lactamase FRET, potentiator mode; S1P1 agonist co-added at EC20, 2 nM; 100% = saturating reference agonist, 0% = basal | activation, % at 9.5 µM | hit rate 0.57% among 56,000 | AID 449, 2006;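 active = activation above a cutoff set at the mean activation of all tested compounds plus 3 SD, cut at about 54% in these data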;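 note: forskolin at 4 µM as EC80 and the EC20 agonist is SEW2871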
Hits are given with their value; i = inactive; nt = not tested or not shown.

SMILES | D1 mod | M1 ag | M1 antag | S1P3 ag | S1P1 ag pot
O=S(=O)(Cc1ccccc1)N1CCc2ccccc21 | i | 8.3 | i | i | i
O=C(Nc1ccc(Cl)cc1)Nc1ccccc1C(=O)NCc1ccco1 | nt | nt | nt | i | i
CC(C)=CCCC(C)CN1CCC(O)CC1 (stereo not given) | i | i | i | i | i
O=C(Nn1c(-c2ccccc2)nc2ccccc2c1=O)C1CCC1 | i | i | i | i | i
COc1cc(C2NC(=O)NC(C)=C2C(=O)OC2CCCC(C)C2)ccc1O (stereo not given) | i | i | i | i | i
c1ccc(C(Cc2nc(-c3cccnc3)no2)c2ccccc2)cc1 | nt | i | i | 20 | 85
Fc1cccc2sc(Nc3nnc(-c4ccco4)o3)nc12 | -2.7 | i | i | i | i
Cc1ccc(-c2nc3ncccc3o2)cc1NC(=O)c1cc2ccccc2o1 | i | i | i | i | i
COCCn1c(C)cc(C(=O)CSc2nnc3scc(-c4ccc(Cl)cc4)n23)c1C | i | i | i | i | nt
Cc1nn2cc(-c3ccccc3)nc2s1 | -3.88 | i | i | nt | nt
CCOc1cccc(C(=O)Nc2nnc(-c3ccco3)s2)c1 | -3.7 | i | i | i | nt
FC(F)(F)c1nc2ncc(Cl)cc2[nH]1 | i | i | i | i | i
O=C(NC1=NCCS1)C1COc2ccccc2O1 (stereo not given) | -5.4 | i | i | i | i
O=C(COC(=O)c1cccs1)c1ccc2c(c1)OCCO2 | -3 | i | i | nt | nt
CCOc1ccc(NC(=O)c2cc3n(n2)C(C(F)(F)F)CC(c2ccco2)N3)cc1 (stereo not given) | -7.48 | i | i | i | i
O=c1oc2c(CN3CCCCC3)c(O)ccc2cc1-c1nc2ccccc2[nH]1 | i | 182 | -18.3 | i | i
O=C(c1cc2c(=O)oc3ccccc3c2s1)N1CCOCC1 | -4.59 | nt | nt | i | i
CCCSc1nc(N2CCCC2)c2c(c1C#N)CC(C)(C)OC2 | nt | i | i | i | i
Cc1ccc(C(=O)Nc2ncc(Cc3ccccc3)s2)o1 | -2.8 | i | i | i | i
Cc1ccccc1CS(=O)(=O)CCC(=O)NCCN1CCN(c2cccc(Cl)c2)CC1 | -3.6 | i | i | i | i
COc1ccccc1C(=O)Nc1ccc(S(=O)(=O)Nc2cc(C)on2)cc1 | i | i | i | nt | nt
O=C(/C=C/Nc1cccc(O)c1)c1ccccc1 | -8.7 | i | i | i | i
CCOC(=O)c1c(NC(=O)CSc2nnc(CNc3ccc(F)cc3)o2)sc(C)c1C | -4.5 | i | i | i | i
CCn1c(Cn2nnc(-c3ccccc3)n2)nnc1SCc1ccc(Cl)c(Cl)c1 | nt | i | i | i | i
CCSc1nc2ccccc2n1CC(=O)N1CCOCC1 | i | i | i | nt | nt
SMILES | D1 mod | M1 ag | M1 antag | S1P3 ag | S1P1 ag pot
CCCCOc1ccc(C(=O)Nc2ccc(N3CCN(C)CC3)cc2)cc1 | -3.16 | i | i | i | i
c1ccc(C(Cc2nc(-c3ccccn3)no2)c2ccccc2)cc1 | i | i | i | 11 | i
O=C(N1CCOCC1)N1CCN(S(=O)(=O)c2ccccc2)C1 | i | i | i | i | i
Cc1cc(NC(=O)c2ccccc2)sc1C | -2.89 | i | i | i | i
O=C(CCNS(=O)(=O)c1cccc2nonc12)NCCc1ccc(Cl)cc1 | i | i | i | nt | nt
Cc1ccc(NC(=O)c2ccccc2)s1 | -5.19 | i | i | i | i
CCN1C(=O)N(CC)C2C1N(C(C)=O)C(=O)N2C(C)=O (stereo not given) | i | i | i | i | i
COC(=O)c1ccsc1NC(=O)c1ccc2c(c1)OCCO2 | 3.79 | i | i | i | i
CCCOC1(NC(=O)c2ccccc2)C(C)=CC(=O)C=C1C | -3.2 | i | i | i | i
CCOC(=O)c1cnc(SCc2nc(N)nc(Nc3ccc(C)cc3)n2)nc1N | i | i | i | i | i
C/C(N)=C(/C#N)C(=O)CN1CCCCC1 | i | i | i | i | i
C=CCn1c(CCC(=O)O)ccc1-c1ccccc1 | i | i | i | i | i
CCOC(=O)N1CCC(c2nc3ccccc3[nH]2)CC1 | i | i | i | i | i
C=CCN1C(=O)C2C(C(=O)NC)C3C=CC2(O3)C1C(=O)NCc1ccc(OC)cc1 (stereo not given) | i | i | i | nt | nt
O=C(COc1ccc(Cl)cc1Cl)Nc1ccccn1 | -4.48 | i | i | i | nt
O=c1oc2c3c4c(cc2cc1-c1nc2ccccc2[nH]1)CCCN4CCC3 | -2.74 | 338 | -15.3 | i | i
COc1ccc(-n2c(=O)c3c4c(sc3n3c(C)nnc23)CC(C)CC4)cc1 (stereo not given) | nt | i | i | i | i
CN1CCN(CCCNc2nc3ccccc3c3nc(-c4ccccc4)nn23)CC1 | 5.9 | i | i | i | i
O=C1c2ccccc2C(=O)N1CCCOc1ccccc1 | nt | i | i | i | i
CCOC(=O)N1CCN(C(=O)c2ccc(CS(=O)(=O)c3ccccc3OC)o2)CC1 | i | i | i | i | i
CCn1c(CSc2nnc(-c3ccoc3C)n2C)nc2cc(S(=O)(=O)N(C)C)ccc21 | i | i | i | i | i
Cc1ccc(-c2nc(CSCC(=O)N3CCCC3)c(C)o2)cc1 | i | i | i | i | i
O=C(O)COc1ccccc1C1C2C(=O)N(c3ccc(F)cc3)C(=O)C2ON1c1ccccc1 (stereo not given) | i | i | i | i | i
COC(=O)c1ccccc1S(=O)(=O)N(Cc1ccco1)Cc1cc2cc(OC)ccc2[nH]c1=O | i | 7.72 | i | i | i
Cc1cc2nc(NC3=NCN(Cc4ccc5c(c4)OCO5)CN3)nc(C)c2cc1C | nt | i | -5.1 | i | i
SMILES | D1 mod | M1 ag | M1 antag | S1P3 ag | S1P1 ag pot
CCn1c(N2CCN(C(=O)C34CC5CC(CC(C5)C3)C4)CC2)nc2ccccc21 | i | i | i | i | i
COc1cccc(-n2c(SCC(=O)OC(C)C)nnc2-c2cccnc2)c1 | i | i | 2.65 | i | i
CCCn1c(CN2CCN(c3cccc(Cl)c3)CC2)nc2c1c(=O)n(C)c(=O)n2C | i | 11 | -2.5 | i | 135
CCCCc1ccc(-c2ccc(C)cc2O)nc1 | -5.29 | i | i | i | i
c1ccc2c(c1)[nH]c1c(N3CCN(C4CCCCC4)CC3)ncnc12 | nt | i | i | i | i
Cc1cccc(NC(=O)c2cnc3ccccn3c2=O)c1 | -4.3 | i | i | i | i
Cc1ccc(S(=O)(=O)N2CCCC2C(=O)O)cc1 (stereo not given) | i | i | i | i | i
O=C(O)CNS(=O)(=O)c1ccc(Br)s1 | i | i | i | i | i
Cn1c(CNC(=O)Nc2ccccc2Cl)nnc1SCc1ccccc1 | i | i | i | i | i
Cc1nnc(SCc2ccccc2F)n1NCc1cccs1 | i | i | i | i | nt
COc1ccc(Cn2nnnc2C(c2cccs2)N2CCOCC2)cc1 (stereo not given) | i | i | 2.3 | i | i
Cc1noc(/C=C/c2ccco2)c1S(=O)(=O)N1CCC(C(=O)N2c3ccccc3CC2C)CC1 (stereo not given) | nt | i | i | i | i

Bioassay records (PubChem BioAssay)
